According to ChEMBL document CHEMBL1938336, “Quinolone derivatives containing strained spirocycle as orally active glycogen synthase kinase 3β (GSK-3β) inhibitors for type 2 diabetics” (Bioorg Med Chem, 2012):
Values after ≈ are worked out from the molar mass of the structure shown. Blank lines part the entries; values can stand above or below the compound they belong to.

Tests used:
[1] = molecular target: T1, Glycogen synthase kinase-3 beta (Homo sapiens, UniProt P49841); experiment: Inhibition of human recombinant GSK3-beta after 1 hr by KinaseGlo luciferase assay
Target sequence in this assay (P49841 whole entry): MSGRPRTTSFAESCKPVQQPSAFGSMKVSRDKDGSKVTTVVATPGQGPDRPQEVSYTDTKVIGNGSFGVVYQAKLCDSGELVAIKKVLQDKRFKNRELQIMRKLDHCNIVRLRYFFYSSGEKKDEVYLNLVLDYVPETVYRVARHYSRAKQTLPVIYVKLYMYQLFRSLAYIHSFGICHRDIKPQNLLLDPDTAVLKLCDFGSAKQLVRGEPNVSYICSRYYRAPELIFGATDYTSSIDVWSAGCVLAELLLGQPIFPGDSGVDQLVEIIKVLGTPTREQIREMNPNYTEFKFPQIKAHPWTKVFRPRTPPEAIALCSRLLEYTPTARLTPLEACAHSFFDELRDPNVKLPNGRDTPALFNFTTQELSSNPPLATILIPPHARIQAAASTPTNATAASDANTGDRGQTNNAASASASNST

[2] = molecular target: T1, Glycogen synthase kinase-3 beta; experiment: Inhibition of GSK3-beta in human HepG2 cells assessed as incorporation of [3H]glucose into glycogen after 3 hrs by liquid scintillation counting; assay type: cell-based
Target sequence in this assay (P49841 whole entry): as above

[3] = molecular target: T1, Glycogen synthase kinase-3 beta; experiment: Inhibition of GSK3-beta in human HepG2 cells assessed as incorporation of [3H]glucose into glycogen at 30 uM after 3 hrs by liquid scintillation counting relative to CHIR99021; assay type: cell-based
In short: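 Hep G2 cells seeded at 1 × 10^5 per well and cultured 3 days, then serum-starved 3 h in low-glucose DMEM. Compound added at varying concentrations with […] D-[2-3H]glucose (0.3% DMSO final) for 3 h at 37 °C. Cells lysed in KOH, glycogen ethanol-precipitated, and [3H] incorporation counted by scintillation. Efficacy is % of reference at 30 µM; n = 3.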
Target sequence in this assay (P49841 whole entry, looked up): as the sequence (P49841 whole entry) above

Escherichia coli = experiment: Antibacterial activity against Escherichia coli after 18 hrs by microdilution method; assay type: organism-based
Staphylococcus aureus = experiment: Antibacterial activity against Staphylococcus aureus after 18 hrs by microdilution method; assay type: organism-based; settings: in vitro
[4] = AUC (0 to 25 hrs) in ICR mouse plasma at 300 mg/kg, po; assay type: ADME, organism-based; design: time < 25 hr, dose 300 mg/kg, route oral
[5] = Ratio of drug uptake in ICR mouse liver to ICR mouse plasma at 300 mg/kg, po at 4 hrs; assay type: ADME, organism-based; design: dose 300 mg/kg, route oral
In short: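 Liver and plasma concentrations measured 4 h after an oral 300 mg/kg dose in ICR mice; ratio given as liver/plasma; means, n = 5–6.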

[6] = AUC in ICR mouse liver at 300 mg/kg, po; assay type: ADME, organism-based; design: dose 300 mg/kg, route oral
In short: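 ICR mice dosed orally at 300 mg/kg. Liver AUC was calculated from the plasma AUC and the liver-to-plasma concentration ratio at 4 h post-dose. Means, n = 5–6.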

Mus musculus [7] = experiment: Antidiabetic activity in fasted ICR mouse assessed as inhibition of plasma glucose concentration at 300 mg/kg, po administered 30 mins prior to glucose-challenge by oral glucose tolerance test; assay type: functional
In short: (§1)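 7-week-old ICR mice fasted 15–17 h, dosed orally with compound suspended in 0.3% CMC-Na or with vehicle. Glucose 5 g/kg given orally 30 min later. Tail-vein blood sampled before dosing and at 0, 0.5, 1 and 2 h after the glucose load; plasma glucose measured by glucose C II-test. The summed 0.5 + 1 h glucose values are expressed as % decrease versus vehicle.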

Mus musculus [8] = experiment: Ratio of AUC (0 to 25 hrs) in ICR mouse plasma to AUC in ICR mouse liver at 300 mg/kg, po; assay type: ADME, organism-based; design: dose 300 mg/kg, route oral; settings: in vivo
Mus musculus [9] = experiment: Antidiabetic activity in fasted ICR mouse assessed as inhibition of plasma glucose concentration at 50 mg/kg, po administered 30 mins prior to glucose-challenge by oral glucose tolerance test; assay type: functional; in short: as §1
Mus musculus [10] = experiment: Antidiabetic activity in fasted ICR mouse assessed as inhibition of plasma glucose concentration at 100 mg/kg, po administered 30 mins prior to glucose-challenge by oral glucose tolerance test; assay type: functional; in short: as §1
Mus musculus [11] = experiment: Antidiabetic activity in fasted ICR mouse assessed as inhibition of plasma glucose concentration at 150 mg/kg, po administered 30 mins prior to glucose-challenge by oral glucose tolerance test; assay type: functional; in short: as §1
Mus musculus [12] = experiment: Antidiabetic activity in po dosed fasted ICR mouse assessed as inhibition of plasma glucose concentration administered 30 mins prior to glucose-challenge by oral glucose tolerance test; assay type: functional, organism-based; in short: as §1

Compound: Nc1c(F)c(NCCNc2ccccn2)c2c3c1c(=O)c(C(=O)O)cn3C1(CCCC1)CCO2
IC50 [1]: 250 nM
EC50 [2]: 13000 nM
Efficacy [3]: 85%
MIC (Escherichia coli): > 34 µM
MIC (Staphylococcus aureus): > 34 µM

Compound: Nc1c(F)c(NCCNc2ccccn2)c2c3c1c(=O)c(C(=O)O)cn3C1(CCCC1)CO2
EC50 [2]: 20000 nM

Compound: Cc1cnc(-c2cnc(NCCNc3ccc(C#N)cn3)nc2-c2ccc(Cl)cc2Cl)[nH]1 [LADUVIGLUSIB]
Efficacy [3]: 100%
inhibition in vivo at 300 mg/kg (Mus musculus [7]): 38%

Compound: Cc1c[nH]c(-c2cnc(NCCNc3ccc(C#N)cn3)nc2-c2ccc(Cl)cc2Cl)n1 [LADUVIGLUSIB]
AUC(0-t) at 25 h [4]: 210 µM·h
Kp at 4 h [5]: 3.8
AUC [6]: 820 µM·h

Compound: Nc1c(F)c(NCCNc2ccccn2)c2c3c1c(=O)c(C(=O)O)cn3C1(CCC1)CCN2
IC50 [1]: 550 nM
Efficacy [3]: 12%
MIC (Escherichia coli): > 140 µM
MIC (Staphylococcus aureus): > 140 µM

Further lines, with some results ahead:

IC50 [1]: 10 nM
EC50 [2]: 1400 nM
Efficacy [3]: 48%
MIC (Escherichia coli): > 34 µM
MIC (Staphylococcus aureus): > 34 µM
AUC(0-t) at 25 h [4]: 6.8 µM·h
Kp at 4 h [5]: 32
AUC [6]: 217 µM·h
Compound: CC1COc2c(NCCNc3ccccn3)c(F)c(N)c3c(=O)c(C(=O)O)cn(c23)C12CCC2 (configuration not stated)
inhibition in vivo at 300 mg/kg (Mus musculus [7]): 13%

IC50 [1]: 36 nM
EC50 [2]: 3200 nM
Efficacy [3]: 65%
MIC (Escherichia coli): > 34 µM
MIC (Staphylococcus aureus): 18 µM (≈ 8.16 µg/mL)
AUC(0-t) at 25 h [4]: 24 µM·h
Kp at 4 h [5]: 32
AUC [6]: 760 µM·h
Ratio AUC (Mus musculus [8]): 32
Compound: Nc1c(F)c(NCCNc2ccccn2)c2c3c1c(=O)c(C(=O)O)cn3C1(CCC1)CCO2
inhibition in vivo at 300 mg/kg (Mus musculus [7]): 31%
inhibition in vivo at 50 mg/kg (Mus musculus [9]): 20%
inhibition in vivo at 100 mg/kg (Mus musculus [10]): 32%
inhibition in vivo at 150 mg/kg (Mus musculus [11]): 39%
inhibition (Mus musculus [12]): Dose-dependent effect

IC50 [1]: 250 nM
EC50 [2]: 2100 nM
Efficacy [3]: 94%
MIC (Escherichia coli): > 34 µM
MIC (Staphylococcus aureus): > 34 µM
Compound: CC1CC2(CCC2)n2cc(C(=O)O)c(=O)c3c(N)c(F)c(NCCNc4ccccn4)c(c32)O1 (configuration not stated)

IC50 [1]: 37 nM
Efficacy [3]: 42%
MIC (Escherichia coli): 9 µM (≈ 3.96 µg/mL)
MIC (Staphylococcus aureus): 5 µM (≈ 2.2 µg/mL)
Compound: Nc1c(F)c(NCCNc2ccccn2)c2c3c1c(=O)c(C(=O)O)cn3C1(CCO2)CC1
